Activity calls are given as the source filed them. The calls are words filed in the database; no cut-off is given here.
Legend:
[1] = species: Bos taurus; experiment: Inhibition of glycosaminoglycan biosynthesis in BLMVEC assessed as [3H]glucosamine incorporation at 300 uM after 24 hrs by liquid scintillation counting; type: functional
Outline: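 Cells seeded at 2 × 10⁵/well and grown 24 h at 37 °C, then switched to DMEM with 1 mM glucose and 10% dialyzed FBS. Treated 24 h with 300 µM compound (from 30 mM DMSO stock) or DMSO alone, with ³H-glucosamine. Pronase digest overnight at 37 °C; GAGs bound to DEAE-Sepharose, washed at pH 6.0 with 0.1 M NaCl, eluted with 1 M NaCl; eluate radioactivity by scintillation counting.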

[2] = Cytotoxicity against BLMVEC assessed as cell viability at <=300 uM after 24 hrs by celltiter blue assay; parameters: species or system Bos taurus; conditions: cattle
Outline: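 Bovine lung microvascular endothelial cells seeded at 2.5 × 10⁴ cells/well in duplicate, Ham's F-12 with 10% FBS. Exposed to DMSO (control) or compound at 0.1, 0.3 and 1.0 mM for 24 h at 37 °C; 3% H₂O₂ as control. CellTiter-Blue added for 2 h, stopped with 3% SDS, fluorescence read at ex 560/em 590 nm.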

[3] = species: Bos taurus; experiment: Inhibition of glycosaminoglycan biosynthesis in BLMVEC assessed as [3H]-labeled-GAG chains by anion exchange chromatography; type: functional; conditions: dose or concentration not given here
Outline: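 ³H-glucosamine-labelled GAG chains from cells given 300 µM compound or DMSO for 24 h were run on DEAE-HPLC. Elution over 80 min with a 0.2–1 M NaCl linear gradient, monitored by an in-line radiometric detector; heparan sulfate and chondroitin sulfate resolved as separate peaks between 20 and 50 min.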

Structure (SMILES) | inhibition [1] | Activity [2] | inhibition [3]
O[C@@H]1[C@@H](O)[C@H](n2cc(COCc3ccc4ccccc4c3)nn2)OC[C@H]1F | inactive | Non-toxic | –
O[C@@H]1[C@@H](O)[C@@H](n2cc(COCc3ccc4ccccc4c3)nn2)OC[C@H]1F | Active | Non-toxic | –
O[C@@H]1[C@@H](O)[C@H](n2cc(COc3ccc(F)cc3)nn2)OC[C@H]1F | Active | Non-toxic | –
O=[N+]([O-])c1ccc(OCc2cn([C@H]3OC[C@@H](F)[C@H](O)[C@H]3O)nn2)cc1 | 80% | Non-toxic | 80%
O[C@@H]1[C@@H](O)[C@@H](n2cc(-c3ccc4ccccc4c3)nn2)OC[C@H]1F | Active | Non-toxic | –
O[C@@H]1[C@@H](O)[C@@H](n2cc(COc3ccc(F)cc3)nn2)OC[C@H]1F | Active | Non-toxic | –
O=[N+]([O-])c1ccc(OCc2cn([C@@H]3OC[C@@H](F)[C@H](O)[C@H]3O)nn2)cc1 | 80% | Non-toxic | 80%

Source: ChEMBL document CHEMBL1287789, “4-deoxy-4-fluoro-xyloside derivatives as inhibitors of glycosaminoglycan biosynthesis” (Bioorg Med Chem Lett, 2010)
